According to ChEMBL document CHEMBL1126608:

Experiments:
[1] = target: Muscarinic acetylcholine receptor M3 (Cavia porcellus) (UniProt Q8VH26); test: Antagonist activity against muscarinic M3 receptor from guinea pig ileum; type: functional, tissue-based
Outline: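 Longitudinal guinea pig ileum strips suspended in oxygenated Krebs buffer; carbachol concentration-response curves with or without at least three increasing antagonist concentrations (5-min preincubation). Contraction as % of maximal carbachol response without antagonist.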

[2] = target: T1, Muscarinic acetylcholine receptor (Homo sapiens) (UniProt P20309+P08173+P11229+P08172+P08912); test: In vivo antimuscarinic activity to decrease carbachol-stimulated salivation in guinea pig; type: functional, organism-based; conditions: Cavia porcellus; target entry is the homologue from another species
Outline: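 Guinea pigs dosed sc with various antagonist doses; 30 min later carbachol 0.1 mg/kg ip; ability to respond to agonist scored 5-10 min afterwards.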

[3] = target: T2, Muscarinic acetylcholine receptor M2 (Homo sapiens) (UniProt P08172); test: Antagonist activity against muscarinic M2 receptor from guinea pig atria; type: functional; conditions: Cavia porcellus; target entry is the homologue from another species
T2 sequence (whole entry): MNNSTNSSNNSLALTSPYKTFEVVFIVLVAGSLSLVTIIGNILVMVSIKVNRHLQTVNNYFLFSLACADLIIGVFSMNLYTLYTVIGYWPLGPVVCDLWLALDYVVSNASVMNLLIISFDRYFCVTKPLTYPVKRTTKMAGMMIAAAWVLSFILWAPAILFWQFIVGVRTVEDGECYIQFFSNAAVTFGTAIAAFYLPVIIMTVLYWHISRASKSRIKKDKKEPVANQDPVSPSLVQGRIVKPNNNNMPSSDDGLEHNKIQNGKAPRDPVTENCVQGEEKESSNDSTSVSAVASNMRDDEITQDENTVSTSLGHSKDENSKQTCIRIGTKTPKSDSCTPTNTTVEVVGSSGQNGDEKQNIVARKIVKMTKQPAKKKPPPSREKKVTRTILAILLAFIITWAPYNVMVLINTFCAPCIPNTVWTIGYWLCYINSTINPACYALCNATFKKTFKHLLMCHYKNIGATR
Outline: (§1)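 Isolated guinea pig right atria in Krebs-Henseleit buffer; cumulative carbachol concentration-rate response curves before and after at least three increasing antagonist concentrations (5-min preincubation). Responses as % of maximal carbachol-induced rate inhibition without antagonist.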

[4] = target: T1, Muscarinic acetylcholine receptor (Homo sapiens); conditions: Cavia porcellus
[5] = target: T2, Muscarinic acetylcholine receptor M2 (Homo sapiens); test: Antagonist activity against muscarinic M2 receptor from guinea pig atria; Non competitive; type: functional; conditions: Cavia porcellus; filed as antagonist; target entry is the homologue from another species; outline: as §1
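Wherever ID50 is given: in vivo guinea pig assay: antimuscarinic effect measured as reduced salivation after carbachol stimulation.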

Sequence of Muscarinic acetylcholine receptor M3 (Cavia porcellus) (Q8VH26 1-587): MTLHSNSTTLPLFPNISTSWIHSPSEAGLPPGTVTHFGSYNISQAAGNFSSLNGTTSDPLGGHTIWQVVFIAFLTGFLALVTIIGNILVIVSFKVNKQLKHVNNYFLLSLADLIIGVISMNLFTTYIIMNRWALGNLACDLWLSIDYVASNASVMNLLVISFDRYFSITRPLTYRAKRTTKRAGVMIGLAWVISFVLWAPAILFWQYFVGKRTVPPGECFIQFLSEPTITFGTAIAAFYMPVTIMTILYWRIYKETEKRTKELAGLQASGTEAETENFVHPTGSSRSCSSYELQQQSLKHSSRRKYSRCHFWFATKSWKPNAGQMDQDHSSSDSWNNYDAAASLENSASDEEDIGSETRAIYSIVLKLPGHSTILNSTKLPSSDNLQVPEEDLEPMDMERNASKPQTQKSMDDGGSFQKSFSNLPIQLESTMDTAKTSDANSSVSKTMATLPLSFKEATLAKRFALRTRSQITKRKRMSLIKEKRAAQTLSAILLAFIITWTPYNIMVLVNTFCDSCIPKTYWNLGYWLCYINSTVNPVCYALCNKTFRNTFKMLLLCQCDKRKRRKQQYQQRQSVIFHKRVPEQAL

Row | SMILES | Kb [1] [nM] | ED50 [2] [mg/kg] | Kb [3] [nM] | ID50 [4] [mg/kg] | Kb [5]
1 | O=C(CN1CCN(Cc2ccc3c(c2)OCO3)CC1)C(O)(c1ccccc1)C1CCC1 (stereo not given) | 8 | 4 | 45 | – | –
2 | O=C(CN1CCN(CCO)CC1)C(O)(c1ccccc1)C1CCC1 (stereo not given) | 185 | – | 2350 | 4.93 | –
3 | O=C(CN1CCN(C/C=C\c2ccccc2)CC1)C(O)(c1ccccc1)C1CCC1 (stereo not given) | 9.92 | – | 2.3 | 1.2 | –
4 | O=C(CN1CCN(Cc2cccc(Cl)c2)CC1)C(O)(c1ccccc1)C1CCC1 (stereo not given) | 27 | – | 380 | 8.3 | –
5 | O=C(CN1CCN(Cc2ccccc2)CC1)C(O)(c1ccccc1)C1CC1 (stereo not given) | 24 | – | 225 | 9.9 | –
6 | COc1cccc(CN2CCN(CC(=O)C(O)(c3ccccc3)C3CCC3)CC2)c1 (stereo not given) | 17 | – | 136 | – | –
7 | CN1CCN(CC(=O)C(O)(c2ccccc2)C2CCCCC2)CC1 (stereo not given) | 15 | 1.84 | 210 | – | –
8 | O=C(CN1CCN(c2ccc([N+](=O)[O-])cc2)CC1)C(O)(c1ccccc1)C1CCC1 (stereo not given) | > 10000 | – | > 10000 | – | –
9 | O=C(CN1CCC(N2CCCC2)CC1)C(O)(c1ccccc1)C1CCC1 (stereo not given) | > 10000 | – | 2440 | – | –
10 | O=C(CN1CCN(CCc2ccccc2)CC1)C(O)(c1ccccc1)C1CCC1 (stereo not given) | 302 | – | > 1000 | – | –
11 | CCOC(=O)N1CCN(CC(=O)C(O)(c2ccccc2)C2CCCCC2)CC1 (stereo not given) | > 10000 | – | > 30000 | – | –
12 | O=C(CN1CCC(O)CC1)C(O)(c1ccccc1)C1CCC1 (stereo not given) | 472 | – | 2340 | – | –
13 | CN1CCN(CC(=O)C(O)(c2ccccc2)C2CCC2)CC1 (stereo not given) | 13 | – | 79 | 0.72 | –
14 | Cc1ccccc1CN1CCN(CC(=O)C(O)(c2ccccc2)C2CCC2)CC1 (stereo not given) | 199 | – | > 1000 | – | –
15 | CC(C)CC(O)(C(=O)CN1CCN(Cc2ccccc2)CC1)c1ccccc1 (stereo not given) | 171 | – | > 3000 | 43.4 | –
16 | O=C(CN1CCN(C2CCC2)CC1)C(O)(c1ccccc1)C1CCC1 (stereo not given) | 230 | – | 1800 | 18.3 | –
17 | O=C(CN1CCN(Cc2ccccc2)CC1)C(O)(c1ccccc1)c1ccccc1 | 6 | – | 1460 | > 100 | –
18 | O=C(CN1CCN(Cc2cccs2)CC1)C(O)(c1ccccc1)C1CCC1 (stereo not given) | 43.8 | – | 491 | 25 | –
19 | C=CCCN1CCN(CC(=O)C(O)(c2ccccc2)C2CCC2)CC1 (stereo not given) | 35.6 | – | – | 27.2 | Non-competitive antagonist
20 | Cc1ccc(CN2CCN(CC(=O)C(O)(c3ccccc3)C3CCC3)CC2)cc1 (stereo not given) | 11 | – | 82 | 8.4 | –
21 | C=C(C)CN1CCN(CC(=O)C(O)(c2ccccc2)C2CCC2)CC1 (stereo not given) | 100 | 17 | 551 | – | –
22 | C=CCN1CCN(CC(=O)C(O)(c2ccccc2)C2CCCCC2)CC1 (stereo not given) | 25.6 | – | 425 | 21 | –

Row | SMILES | Kb [1] [nM] | ED50 [2] [mg/kg] | Kb [3] [nM] | ID50 [4] [mg/kg] | Kb [5]
23 | O=C(CN1CCN(CC(=O)C(O)(c2ccccc2)C2CCC2)CC1)N1CCCC1 (stereo not given) | 210 | – | > 3000 | – | –
24 | COc1ccc(CN2CCN(CC(=O)C(O)(c3ccccc3)C3CCC3)CC2)cc1 (stereo not given) | 27.9 | – | 263 | 10.8 | –
25 | COc1ccccc1N1CCN(CC(=O)C(O)(c2ccccc2)C2CCC2)CC1 (stereo not given) | > 10000 | – | > 10000 | – | –
26 | CC(C)=CCN1CCN(CC(=O)C(O)(c2ccccc2)C2CCC2)CC1 (stereo not given) | 22 | – | 305 | 4.9 | –
27 | CCCN1CCN(CC(=O)C(O)(c2ccccc2)C2CCC2)CC1 (stereo not given) | 673 | – | 1190 | 31.1 | –
28 | O=C(CN1CCN(c2ccccc2)CC1)C(O)(c1ccccc1)C1CCC1 (stereo not given) | 624 | – | > 30000 | – | –
29 | O=C(CN1CCNCC1)C(O)(c1ccccc1)C1CCC1 (stereo not given) | 87 | – | 940 | 1.65 | –
30 | O=C(CN1CCN(Cc2ccccc2)CC1)C(O)(c1ccccc1)C1CCCCC1 (stereo not given) | 12 | – | 282 | 4.38 | –
31 | O=C(CN1CCN(CCO)CC1)C(O)(c1ccccc1)C1CCCCC1 (stereo not given) | 53 | > 10 | 530 | – | –
32 | O=C(CN1CCC(N2CCCC2)CC1)C(O)(c1ccccc1)C1CCCCC1 (stereo not given) | 349 | – | 4510 | – | –
33 | O=C(CN1CCN(CC(=O)C(O)(c2ccccc2)C2CCC2)CC1)C(O)(c1ccccc1)C1CCC1 (stereo not given) | 207 | – | > 1000 | – | –
34 | CCOc1ccccc1N1CCN(CC(=O)C(O)(c2ccccc2)C2CCC2)CC1 (stereo not given) | > 10000 | – | > 10000 | – | –
35 | O=C(CN1CCN(Cc2ccccc2Cl)CC1)C(O)(c1ccccc1)C1CCC1 (stereo not given) | 56 | – | > 10000 | – | –
36 | O=C(CN1CCN(Cc2ccc([N+](=O)[O-])cc2)CC1)C(O)(c1ccccc1)C1CCC1 (stereo not given) | 105 | – | 2700 | 21 | –
37 | O=C(CN1CCN(Cc2ccccc2)CC1)C(O)(c1ccccc1)C1CCCC1 (stereo not given) | 2.6 | – | 78 | 0.24 | –
38 | CN(C)CCNCC(=O)C(O)(c1ccccc1)C1CCCCC1 (stereo not given) | 5.5 | 0.13 | 216 | – | –
39 | O=C(CN1CCN(Cc2ccco2)CC1)C(O)(c1ccccc1)C1CCC1 (stereo not given) | 750 | – | > 30000 | – | –
40 | O=C(CN1CCN(Cc2ccc(Cl)cc2)CC1)C(O)(c1ccccc1)C1CCC1 (stereo not given) | 16 | – | 515 | 9.8 | –
41 | C=CCN1CCN(CC(=O)C(O)(c2ccccc2)C2CCC2)CC1 (stereo not given) | 60 | – | 299 | 20.4 | –
42 | N#CCN1CCN(CC(=O)C(O)(c2ccccc2)C2CCC2)CC1 (stereo not given) | 2710 | – | > 30000 | 35.7 | –
43 | C#CCN1CCN(CC(=O)C(O)(c2ccccc2)C2CCCCC2)CC1 (stereo not given) | 260 | – | 5670 | – | –
44 | O=C(CN1CCN(C(c2ccccc2)c2ccccc2)CC1)C(O)(c1ccccc1)C1CCC1 (stereo not given) | > 10000 | – | > 100000 | – | –
